Assays:
MS2 coat protein [1] = test: apparent Kd, MS2 coat protein; higher = weaker binding; RNA-MaP array
Outline: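 Binding of fluorescently labeled MS2 coat protein, at 1.5 nM to 3 μM and room temperature, was measured with or without input ligand on designed RNAs transcribed on an Illumina sequencing chip from sequenced DNA templates. Apparent Kd was defined as the median of per-cluster binding-curve fits. No design measured on fewer than 10 clusters was kept.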

MS2 coat protein [2] = test: apparent Kd, MS2 coat protein; higher = weaker binding; RNA-MaP array; FMN 200 µM where present; details: designed as: OFF switch for flavin mononucleotide
Outline: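 In 100 mM Tris-HCl pH 7.5, 80 mM KCl, 4 mM MgCl2, BSA, DTT, yeast tRNA and Tween-20, SNAP-549-labelled MS2 coat protein was titrated from 0.7 or 1.5 nM, doubling to 3 µM, over designs transcribed by stalled E. coli RNA polymerase on Illumina sequencing-chip clusters. This was done first without ligand, then with ligand held constant. After green signal was normalised to red-channel RNA signal and control-cluster median Fmax, the apparent Kd was taken as the median of filtered per-cluster binding-curve fits.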

[3] = designed as: OFF switch for flavin mononucleotide, no ligand
[4] = ligand present: flavin mononucleotide, designed as: OFF switch for flavin mononucleotide
[5] = designed as: ON switch for flavin mononucleotide, no ligand
[6] = ligand present: flavin mononucleotide, designed as: ON switch for flavin mononucleotide
[7] = designed as: OFF switch for theophylline, no ligand
[8] = ligand present: theophylline, designed as: OFF switch for theophylline
[9] = designed as: OFF switch for tryptophan, no ligand
[10] = ligand present: tryptophan, designed as: OFF switch for tryptophan
[11] = ligand present: flavin mononucleotide

## AAACUAUGAGGAUAUACAUGAGGAUCACCCAUGUCGGUACUGGUAUGGCCCUGAUCCCGUAGAAGGCAUCGGUC
MS2 coat protein [1]; [3]
  apparent Kd: 369 nM
MS2 coat protein [1]; [4]
  apparent Kd: 436 nM

## AAAGCCUUUCUAGGAUAUCAAUACAGUCGUGGUUGAGAAGGAGAAACUGCGUUCUAGACAUGAGGAUCACCCAUGUCCUCAAUG
MS2 coat protein [1]; [5]
  apparent Kd: 98.6 nM
MS2 coat protein [1]; [6]
  apparent Kd: 71.9 nM

## AAAGCUACCAAAGGAUAUUGUUUCCAUCACACAUGAGGAUCACCCAUGUAGCCAUAAACGGAUCGCAAGAAGGUUGGGAAAGUG
MS2 coat protein [1]; [5]
  apparent Kd: 18.3 nM
MS2 coat protein [1]; [6]
  apparent Kd: 9.07 nM

## AAAGGAUUCAAGAAGGUACCCUAACAUGAGGAUCACCCAUGUCUCGGUGGCAUCAAGGUACCUGGUAAGGAUAUUGCAACCACU
MS2 coat protein [1]; [5]
  apparent Kd: 39.4 nM
MS2 coat protein [1]; [6]
  apparent Kd: 33.2 nM

## AACAAACACAUGAGGAUCACCCAUGUCCUUGAUAUAAUUACUCAGGAUAUCAUGUCCUCUCACCGUGAGAAGGGAGUCAAAACC
MS2 coat protein [1]; [5]
  apparent Kd: 76.8 nM
MS2 coat protein [1]; [6]
  apparent Kd: 59.5 nM

## AACAUGAGGAUCACCCAUGUCGGGUAUAGGAAUGUGUGUCUGCAGGAUAUGCCUUGCAUUGCAUAGCAGAAGGGCACGGCUCAG
MS2 coat protein [1]; [3]
  apparent Kd: 125 nM
MS2 coat protein [1]; [4]
  apparent Kd: 64.2 nM

## AACAUGAGGAUCACCCAUGUUUCAGAUCCUCUCUGGUUCAAGUAGGAUAUGUGUGAUACGGAAGUACAGAAGGACUCCGGAGCA
MS2 coat protein [1]; [3]
  apparent Kd: 38.4 nM
MS2 coat protein [1]; [4]
  apparent Kd: 29.5 nM

## AACAUGUCUCAAGGAUAUAAAACGCUAAAUGGCUUAGAAGGUGAGGCCGCUGUGAGGAUCCCUGACAUGAGGAUCACCCAUGUC
MS2 coat protein [1]; [5]
  apparent Kd: 10.8 nM
MS2 coat protein [1]; [6]
  apparent Kd: 9.76 nM

## AACCGACAUGAGGAUCACCCAUGUGAGGAUAUGUUCGAGCUGGCAGGACCACCCUGGGACAGAAGGCACGUGAA
MS2 coat protein [1]; [3]
  apparent Kd: 11.2 nM
MS2 coat protein [1]; [4]
  apparent Kd: 17.7 nM

## AAGCUACAUGAGGAUCACCCAUGUCUCACGUCACUAGGAUAUCUGAAGGUGACGAAGUUCAGAGAAGGAGUGCAUC
MS2 coat protein [1]; [5]
  apparent Kd: 97.2 nM
MS2 coat protein [1]; [6]
  apparent Kd: 83.2 nM

## AAGGUGCACGCUCAGGAUAUAUUCCAGGUUACAUGAGGAUCACCCAUGUAGGGUUGAAGAAGGACAUAGAAGGGAGCCUACUUGGC
MS2 coat protein [1]; [5]
  apparent Kd: 32.6 nM
MS2 coat protein [1]; [6]
  apparent Kd: 21.6 nM

## AAGUGCAGCCGAGGAUAUAUCCACACGCCAGUACCCUCUCACAUGAGGAUCACCCAUGUUACCGGAUAGAAGGCGGUUUAUUAU
MS2 coat protein [1]; [3]
  apparent Kd: 31.7 nM
MS2 coat protein [1]; [4]
  apparent Kd: 58.5 nM

## AAUAGCUAAGGAUAUACGUACUCAGAGUGAUAAAUCAAAUAACAUGAGGAUCACCCAUGUAGAAGGAAGAAAUA
MS2 coat protein [1]; [3]
  apparent Kd: 30.9 nM
MS2 coat protein [1]; [4]
  apparent Kd: 26.1 nM

## AAUCGCAAUUGAGGAUAUUGAACUGAAUUGGCCACAUGAGGAUCACCCAUGUGACCUGUCUCCGUCAAGAAGGCAAUGUGGUGG
MS2 coat protein [1]; [5]
  apparent Kd: 5.61 nM
MS2 coat protein [1]; [6]
  apparent Kd: 4.81 nM

## AAUUUUUACUCAGGAUAUUGGGAGAGCACGGGUUGUUCUCCCCACAUGAGGAUCACCCAUGUGAUCAAGAAGGGAGACGCAAAG
MS2 coat protein [1]; [5]
  apparent Kd: 25.9 nM
MS2 coat protein [1]; [6]
  apparent Kd: 16.8 nM

## ACAAAGACAGGAUAUACAAAUUACAACUAAUCAAGGAAAAGACAUGAGGAUCACCCAUGUAGAAGGGUCAAUAA
MS2 coat protein [1]; [3]
  apparent Kd: 26.9 nM
MS2 coat protein [1]; [4]
  apparent Kd: 20.5 nM

## ACAAUCACAUGAGGAUCACCCAUGUUAGACAGGGUCAAUGUGAAGGAUAUGAACAAUGAAAAUACUCAGAAGGUCAUAUUGAAA
MS2 coat protein [1]; [5]
  apparent Kd: 192 nM
MS2 coat protein [1]; [6]
  apparent Kd: 27.4 nM

## ACAAUGUGAGGAUAUCGUAAGCAUGACUAUGGCGCUAACACCGAGAAGGCACAUGAGGAUCACCCAUGUCCUGA
MS2 coat protein [1]; [3]
  apparent Kd: 6.84 nM
MS2 coat protein [1]; [4]
  apparent Kd: 10.7 nM

## ACAGGUAGAGGAUAUCGUGAAAGUCACAUGAGGAUCACCCAUGUGGUAAGCAUGUACGCCCGAGAAGGCUAACCGC
MS2 coat protein [1]; [3]
  apparent Kd: 7.57 nM
MS2 coat protein [1]; [4]
  apparent Kd: 12.4 nM

## ACAUGAGGAUCACCCAUGUUUGACUGGGCUUGCUCUCGCCGUAGAAGGUUUCAUUAAGUAGAGGAAAAGGAUAUACACUGGGCC
MS2 coat protein [1]; [3]
  apparent Kd: 12.2 nM
MS2 coat protein [1]; [4]
  apparent Kd: 10.7 nM

## ACCACAGAGUAGAAGGUCCGACACGGCUCGUCGGAAGGAUAUACAUAUUGUUAGAGAUGGGAACAUGAGGAUCACCCAUGUGUC
MS2 coat protein [1]; [5]
  apparent Kd: 16.2 nM
MS2 coat protein [1]; [6]
  apparent Kd: 9.9 nM

## ACCCAUUUGUUAGGAUAUGACUCGAGACAGGUACAUGAGGAUCACCCAUGUUGUACAGGACCGUCUCAGAAGGAACGAACGUAU
MS2 coat protein [1]; [3]
  apparent Kd: 9.64 nM
MS2 coat protein [1]; [4]
  apparent Kd: 8.75 nM

## ACCCGACAAGUGAGGAUAUUGAUAAGAGGAGCUUACAAGAAGGCACAUGAGGAUCACCCAUGUAUUAAGUGAAG
MS2 coat protein [1]; [3]
  apparent Kd: 7.97 nM
MS2 coat protein [1]; [4]
  apparent Kd: 9.8 nM

## ACCUAAGCCACAGAUACCAGAGUAAUAGGCCAAUUUCAAAACAUGAGGAUCACCCAUGUACUCCCUUGGCAGCUGCGAAUCGAAA
MS2 coat protein [1]; [7]
  apparent Kd: 10.9 nM
MS2 coat protein [1]; [8]
  apparent Kd: 15.2 nM

## ACGCGCUGGGCGGCCGCCACUCACCUGCCGUGGACAUUUCGAGGUCACAUGAGGAUCACCCAUGUGAGGACCGGGCCCUGUAGGC
MS2 coat protein [1]; [9]
  apparent Kd: 13.2 nM
MS2 coat protein [1]; [10]
  apparent Kd: 21.2 nM

## ACUACGCUAGGAUAUACGAGGAGUGCAUGGAAGCGUUUGACACAUGAGGAUCACCCAUGUAGAAGGAGCUGCAA
MS2 coat protein [1]; [3]
  apparent Kd: 7.75 nM
MS2 coat protein [1]; [4]
  apparent Kd: 16.1 nM

## ACUCUAAGAUGAGGAUAUCACAUCUUAUCGCCACGGUGGCUUCACAUGAGGAUCACCCAUGUAUGUGAGAAGGCAUUUCCGGAC
MS2 coat protein [1]; [3]
  apparent Kd: 24.1 nM
MS2 coat protein [1]; [4]
  apparent Kd: 20.7 nM

## ACUGACUUUACGGCCGCCACUCAUUGGCACGUGUCAUGUCAACAUGAGGAUCACCCAUGUAUGAUGAGGACCGGGUAAGGGCUGC
MS2 coat protein [1]; [9]
  apparent Kd: 10.9 nM
MS2 coat protein [1]; [10]
  apparent Kd: 12.7 nM

## AGAAUAUGAAUAGGAUAUCUGCGUAAUGAUAAAAGAGAAGGAAUUAGAAGUAUUACAUGAGGAUCACCCAUGUUUGAUAAGAAA
MS2 coat protein [1]; [5]
  apparent Kd: 9.61 nM
MS2 coat protein [1]; [6]
  apparent Kd: 8.77 nM

## AGACAUGAGGAUCACCCAUGUGAAGUGGAUACCAGCCGCAGCGAUGGCCCUUGGCAGCCAGCUUUGUGUCGAUACAUCCGCACUU
MS2 coat protein [1]; [7]
  apparent Kd: 15.9 nM
MS2 coat protein [1]; [8]
  apparent Kd: 25.8 nM

## AGAUCCUUGGUCAGGAUAUCCAAUAAAGCCGUUUGGGAGAAGGGACAUGAGGAUCACCCAUGUAAAUUGACCAC
MS2 coat protein [1]; [3]
  apparent Kd: 12.2 nM
MS2 coat protein [1]; [4]
  apparent Kd: 32.3 nM

## AGCGAAUAAGGAUAUACGUGAAAAGCACUUAGAGUUGGAUCACAUGAGGAUCACCCAUGUAGAAGGUAUGACGA
MS2 coat protein [1]; [3]
  apparent Kd: 18.6 nM
MS2 coat protein [1]; [4]
  apparent Kd: 15.7 nM

## AUACUAAACAUGAGGAUCACCCAUGUGACGUCAGGUCAGUUGAGAAGGCUAGGGAUGCUAGAUGUAGAGGAUAUCAGCGACGGA
MS2 coat protein [1]; [3]
  apparent Kd: 15.4 nM
MS2 coat protein [1]; [4]
  apparent Kd: 9.76 nM

## AUAGAAAAUGUAAGGAUAUAUCGAAACAAUAAACGAAAGAAGGAACAUGAGGAUCACCCAUGUAAAGUAAUAAA
MS2 coat protein [1]; [3]
  apparent Kd: 10.3 nM
MS2 coat protein [1]; [4]
  apparent Kd: 9.25 nM

## AUCGACAAAGGAUAUGAUGCGAAUGACAUGAGGAUCACCCAUGUGGAGCCAAGUGUCCCGUCAGAAGGUUGUACGU
MS2 coat protein [1]; [3]
  apparent Kd: 152 nM
MS2 coat protein [1]; [4]
  apparent Kd: 313 nM

## AUCUAGUGCCUCAAGGAUAUGCACAGAGAGACAUGAGGAUCACCCAUGUAACAAGCAUGCUCAACGCAGAAGGUGACACUUAAGAU
MS2 coat protein [1]; [5]
  apparent Kd: 39.2 nM
MS2 coat protein [1]; [6]
  apparent Kd: 12.7 nM

## AUCUCUGACUAAGGAUAUGCGGCAAAGAGCCUCUCAGAAAACAUGAGGAUCACCCAUGUAUGGACGCAGAAGGUAGUAGCCCAC
MS2 coat protein [1]; [5]
  apparent Kd: 9.06 nM
MS2 coat protein [1]; [6]
  apparent Kd: 21.4 nM

## AUGCCACUUAAGAAGGCGGCGUGAUGCUUAGCGUUGAGACAUGAGGAUCACCCAUGUGACGUACCCGAGGAUAUUAAUGGAAUC
MS2 coat protein [1]; [5]
  apparent Kd: 17 nM
MS2 coat protein [1]; [6]
  apparent Kd: 11.7 nM

## UUUUUAUUUGCAGGAUAUUGUUUUUUAUUACUUCAAGAAGGGCAUUACAUGAGGAUCACCCAUGUCAUCCUAUGGUUAACUAGU
MS2 coat protein [2]; no ligand
  apparent Kd: 9.64 nM
MS2 coat protein [2]; [11]
  apparent Kd: 11.6 nM

## UUUUUGUGAGGAUAUCAGUAGUAAAAAAAUAAAAUUACUACUGAGAAGGCACAUGAGGAUCACCCAUGUUCCUU
MS2 coat protein [2]; no ligand
  apparent Kd: 14.3 nM
MS2 coat protein [2]; [11]
  apparent Kd: 33.5 nM

## UUUUUGUGAGGAUAUCAGUAGUAGAACAAUAGUACUACUACUGAGAAGGCACAUGAGGAUCACCCAUGUUUCUC
MS2 coat protein [2]; no ligand
  apparent Kd: 50.2 nM
MS2 coat protein [2]; [11]
  apparent Kd: 294 nM

## UUUUUUUACUAGGAUAUCAGAGUCGAAAGACUCUGAGAAGGAGUAACAUGAGGAUCACCCAUGUGUCCUUUUUU
MS2 coat protein [2]; no ligand
  apparent Kd: 20.1 nM
MS2 coat protein [2]; [11]
  apparent Kd: 49.3 nM

Source: the EternaBench riboswitch data
